Assay outcomes deposited in PubChem BioAssay by several laboratories.
Only some compounds are listed: those with a hit (about 4.1% of all), similar ones and a draw of the others.
KCNK3 block: human KCNK3 channel inhibition, primary screen; O14649; CHO-KCNK3 thallium flux, FluxOR fluorescence; hits give low values; B-score at 10 µM; hit rate 0.84% among 340,000;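 active = B-score under library mean minus 4 SD, starting fluorescence ratio at most library mean plus 5 SD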;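 also: more negative B-score means stronger inhibition of thallium flux through KCNK3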
KCNQ1 act: potentiators or activators of human KCNQ1 potassium channel. AID 2648. B-score at 10 µM. CHO-K1 KCNQ1, thallium flux FluxOR fluorescence; hits give high values. hit rate 0.35% among 310,000;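 active = fluorescence ratio B-score, a plate-corrected score, at least three library SD, with initial intensity B-score within 5 SD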
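Schedule – 37 °C overnight plating, 90-min dark dye load, 20-min compound pretreatment · System – stable KCNQ1 CHO-K1 line · Probe or stimulus – thallium- and potassium-containing depolarizing buffer · Measured by – kinetic FluxOR fluorescence, 10 s baseline plus 110 s post-stimulus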
KCC2 mod: KCC2 (human) Cl- transport modulation; Q9H2X9; KCC2 cells, thallium flux FluoZin-2 fluorescence; B-score of Tl+ flux slope (higher = more flux/activation; lower = inhibition) at 10 µM; hit rate 2.2% among 190,000; AID 1456;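 active = thallium flux slope and its plate-corrected score both differing from the plate sample mean at a set confidence after two filtering rounds, in either direction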;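 also: slope of fluorescence scaled to starting intensity during 10 to 20 s after thallium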
Target sequence (Q9H2X9 whole entry, looked up): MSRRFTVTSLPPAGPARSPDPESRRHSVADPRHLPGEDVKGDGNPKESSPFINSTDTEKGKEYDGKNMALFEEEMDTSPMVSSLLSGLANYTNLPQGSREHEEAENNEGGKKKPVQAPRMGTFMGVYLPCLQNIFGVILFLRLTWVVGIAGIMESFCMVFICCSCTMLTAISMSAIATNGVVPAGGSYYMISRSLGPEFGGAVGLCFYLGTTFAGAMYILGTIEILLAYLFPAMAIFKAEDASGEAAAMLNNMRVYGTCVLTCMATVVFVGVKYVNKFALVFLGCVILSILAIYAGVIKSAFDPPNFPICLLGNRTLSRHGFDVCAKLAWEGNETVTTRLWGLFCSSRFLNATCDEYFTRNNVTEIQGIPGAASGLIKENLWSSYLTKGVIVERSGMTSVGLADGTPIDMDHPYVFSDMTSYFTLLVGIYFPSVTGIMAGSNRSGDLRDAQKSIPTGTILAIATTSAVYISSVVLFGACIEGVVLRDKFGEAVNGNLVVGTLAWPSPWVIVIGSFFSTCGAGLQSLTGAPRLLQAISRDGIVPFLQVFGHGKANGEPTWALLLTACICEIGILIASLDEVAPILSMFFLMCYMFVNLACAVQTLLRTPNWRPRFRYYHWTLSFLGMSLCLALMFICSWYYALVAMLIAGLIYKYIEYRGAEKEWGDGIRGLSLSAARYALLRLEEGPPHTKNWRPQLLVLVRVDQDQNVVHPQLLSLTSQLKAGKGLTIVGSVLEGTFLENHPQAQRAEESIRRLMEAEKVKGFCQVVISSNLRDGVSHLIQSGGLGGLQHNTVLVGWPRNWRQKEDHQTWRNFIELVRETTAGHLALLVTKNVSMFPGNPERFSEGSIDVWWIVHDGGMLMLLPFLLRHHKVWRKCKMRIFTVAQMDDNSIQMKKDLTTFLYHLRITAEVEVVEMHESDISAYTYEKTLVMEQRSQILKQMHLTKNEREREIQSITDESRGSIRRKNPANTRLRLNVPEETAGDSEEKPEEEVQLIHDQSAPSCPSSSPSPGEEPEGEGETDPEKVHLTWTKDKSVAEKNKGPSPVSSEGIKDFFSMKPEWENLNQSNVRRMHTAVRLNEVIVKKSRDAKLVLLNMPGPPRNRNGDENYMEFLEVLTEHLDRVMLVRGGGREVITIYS
KCNK9 inh: human KCNK9 channel inhibition; hit rate 1.2% among 310,000; B-score at 10 µM; Q9NPC2; HEK293 KCNK9, FluxOR thallium flux fluorescence; hits give low values; AID 488922;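 active = ratio B-score over 3 SD below the library mean, with starting fluorescence within 5 SD of its mean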;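 also: negative B-score means less thallium flux so channel inhibition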
KCNQ1 inh: human KCNQ1 channel inhibition | P51787 | CHO-K1 KCNQ1, FluxOR thallium flux fluorescence; hits give high values | B-score at 10 µM | hit rate 1.3% among 310,000;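 active = compounds whose thallium flux B-score, printed positive for inhibition, exceeds three library SD while starting fluorescence stays within three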;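 also: channel opened by potassium depolarization with thallium stimulus after 20 min compound exposure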
hERG protect: shields human hERG channel from block by proarrhythmic agents; Q12809; CHO-hERG, FluxOR thallium flux, dofetilide IC70 present; activation (rescue from dofetilide block), less the hit threshold, % at 10 µM; hit rate 0.51% among 310,000; AID 1511;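 active = activation above the mean of controls blocked by dofetilide plus 5 SD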;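 also: thallium influx through hERG after potassium depolarization seen as dye fluorescence rise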
KCC2 sec1: KCC2 (human) modulation, secondary assay. HEK293-KCC2, thallium flux, FluoZin2 fluorescence; hits give high values. shares compounds with KCC2 mod. normalised thallium flux (F/F0 slope) at 10 µM. hit rate 15% among 3,700;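 active = thallium flux slope above the same plate's solvent-only control mean plus 3 SD; inconclusive = the two replicate wells disagree; inactive = no significant difference from solvent-only control wells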
KCC2 bumet counter: thallium flux despite bumetanide block in KCC2 cells, secondary assay 3; shares compounds with KCC2 mod; HEK293-KCC2 + bumetanide/ouabain, thallium flux FluoZin2; hits give high values; normalized thallium flux at 10 µM; hit rate 49% among 3,700; AID 1714;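 active = thallium entry rate above the same plate's blocked-transporter control wells by more than 3 SD; inconclusive = the two repeat wells disagree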;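 also: raw slope of fluorescence over initial fluorescence between 10 and 20 s after thallium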
KCC2 sec2: confirmation of human KCC2 transport modulators; shares compounds with KCC2 mod; HEK293-KCC2, thallium flux FluoZin2 fluorescence; actives lie on both sides; F/F0 rise rate, 10–20 s post-thallium; normalized thallium flux at 10 µM; hit rate 23% among 3,700; AID 1715;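 active = thallium flux slope more than 3 SD above or below the plate's solvent-only control mean, mostly below; inconclusive = the two repeat wells disagreed; inactive = no significant shift from solvent-only controls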;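 also: raw slope with 0.1% DMSO as baseline and bumetanide as block control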
HEK counter1: counter-screen for KCC2 modulators: effect in parental HEK293 cells. shares compounds with KCC2 mod. thallium flux FluoZin2, ouabain; baseline-ratio fluorescence slope, 10–20 s after thallium. thallium flux rate (normalised fluorescence) at 10 µM. hit rate 46% among 3,700;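 active = thallium flux rate significantly above the same plate's solvent-only control wells, beyond their mean plus 3 SD; inconclusive = the two replicate wells gave conflicting results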
KCC2 ouabain: confirmation of human KCC2 modulators with ouabain; hit rate 48% among 3,700; raw Tl+ flux slope (below DMSO = inhibition, above = activation) at 10 µM; AID 1717; shares compounds with KCC2 mod; HEK293-KCC2, thallium flux FluoZin2 fluorescence; bidirectional: low = inhibitor, high = activator;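 active = thallium flux slope beyond 3 SD from same-plate DMSO control mean in most replicates, usually higher, sometimes lower; inconclusive = repeat tests gave conflicting results; inactive = no significant difference from controls in most replicates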;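 also: slope of initial-normalized fluorescence between seconds 10 and 20 after thallium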
HEK293 Tl flux2: parental HEK flux effect, counter-screen 2; shares compounds with KCC2 mod; HEK293 parental, thallium flux FluoZin-2 fluorescence slope; thallium flux slope at 10 µM; hit rate 33% among 3,700;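 active = thallium flux slope above the same plate's solvent-control mean plus 3 SD in both duplicate wells; inconclusive = duplicate wells that disagreed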;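 also: run without ouabain in cells lacking the KCC2 cotransporter; slope of fluorescence scaled to its starting value between 10 and 20 s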
KCNQ1 inh valid: reconfirmed blocker of the human KCNQ1 potassium channel; shares compounds with KCNQ1 inh; KCNQ1 cell line, FluxOR thallium flux fluorescence; inhibition, % at 10 µM; hit rate 93% among 1,600; AID 588353;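 active = primary screen active, with duplicate mean exceeding buffer control mean plus 3 SD of buffer wells, cut at about 28% in these data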;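 also: 0% = buffer control ratio and 100% = XE991 inhibitor control ratio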
CHO KCNQ1 ctr: activity in parental CHO cells lacking KCNQ1 | shares compounds with KCNQ1 inh | parental CHO-K1, FluxOR thallium flux fluorescence ratio; hits give low values; zero means no signal rise above baseline | fluorescence ratio (Tl flux) at 10 µM | hit rate 21% among 1,600 | AID 588366;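 active = mean of duplicate thallium-flux fluorescence ratios in parental host cells more than 5 SD below the buffer control mean, cut at about 0.38 in these data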;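 also: ratio is peak minus minimum fluorescence divided by baseline fluorescence; actives read low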
KCNQ2 spec: rat KCNQ2 inhibition in KCNQ1 inhibitor specificity screen; shares compounds with KCNQ1 inh; KCNQ2 cells, FluxOR thallium flux fluorescence; inhibition, % at 10 µM; hit rate 71% among 1,600;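 active = mean percent inhibition of the KCNQ2 thallium signal more than 5 SD above the buffer-only control wells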;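 also: KCNQ2 expressed in CHO cells; 0% = buffer control wells and 100% = XE-991 inhibitor control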
KCNQ1-KCNE1 inh: KCNQ1 inhibitor that also blocks human KCNQ1/KCNE1 channel; shares compounds with KCNQ1 inh; KCNQ1/KCNE1 cells, FluxOR thallium flux fluorescence; inhibition, % at 10 µM; hit rate 77% among 1,600;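 active = mean percent inhibition of duplicate wells above the buffer-only control mean plus 3 SD of those controls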;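 also: 0% = buffer only wells and 100% = XE-991 inhibitor control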
KCNK9 block conf: human KCNK9 inhibitor confirmation; shares compounds with KCNK9 inh; hit rate 43% among 4,900; HEK293 KCNK9 cells, FluxOR thallium flux fluorescence; inhibition, % at 10 µM;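 active = thallium signal inhibited by more than 5 SD of the compound-free buffer control wells, on both duplicate plates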;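 also: 0% = assay buffer control wells without compound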
Kir2-1 spec: mouse Kir2.1 off-target activity of KCNK9 modulators; shares compounds with KCNK9 inh; Kir2.1 cells, FluxOR thallium flux fluorescence; inhibition, % at 10 µM; hit rate 4% among 4,900;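 active = thallium signal drop more than 5 SD beyond the mean of the no-compound control wells, seen in both duplicate plates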;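 also: signal is fluorescence rise after thallium addition divided by baseline fluorescence; plate controls were assay buffer only for no effect and full block by chlorpromazine control for full effect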
HEK293 Tl ctr: second check of KCNK9 modulator effects in non-induced HEK293 cells; shares compounds with KCNK9 inh; FluxOR thallium flux; inhibition, % at 10 µM; hit rate 40% among 4,900;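 active = thallium signal drop beyond 5 SD of the untreated control mean, on both duplicate plates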;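 also: plate controls were buffer only IC0 wells for no effect and SID17386958 at its maximal inhibitory level for full effect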
KCNK3 confirm: confirmation of human KCNK3 two-pore domain potassium channel inhibitors; ratio percent of control, % at 10 µM; AID 651638; hit rate 99% among 2,400; shares compounds with KCNK3 block; CHO-KCNK3 thallium flux, FluxOR fluorescence; 0% buffer, 100% carvedilol maximal block;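 active = ratio percent of control, averaged over triplicates, above buffer control mean plus 5 SD, cut at about 64% in these data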;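 also: ratio is the fluorescence rise from min to max over baseline after thallium stimulus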
KCNK3 uninduced: activity in cells without induced KCNK3 expression. shares compounds with KCNK3 block. non-induced KCNK3 parental cells, FluxOR thallium flux; hits give low values. thallium flux ratio (lower = more inhibition) at 10 µM. hit rate 40% among 2,400;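 active = thallium flux ratio, averaged over three wells, more than 5 SD below the buffer control mean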;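 also: host cells are CHO cells without KCNK3 induction; ratio is peak minus trough fluorescence over baseline then normalized to buffer controls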
Active calls of the source: *; i = inactive; ? = inconclusive; . = not tested or not shown; + = active, no number; ! = not active in a repeat.

SMILES	KCNK3 block	KCNQ1 act	KCC2 mod	KCNK9 inh	KCNQ1 inh	hERG protect	KCC2 sec1	KCC2 bumet counter	KCC2 sec2	HEK counter1	KCC2 ouabain	HEK293 Tl flux2	KCNK3 confirm	KCNK3 uninduced	others
O=C(c1ccc(COc2ccccc2Cl)o1)N1CCN(Cc2ccc3c(c2)OCO3)CC1	-10.5*!	i	-1.6	-11.7*	i	-11.8	0.00698	0.0056	0.0289	0.00618	?	0.0102	123.3*	i	KCNK9 block conf=47.0%*;Kir2-1 spec=i;HEK293 Tl ctr=25.0%*
CCOCC(=O)Nc1c(C(=O)N2CCN(c3ncccn3)CC2)oc2ccccc12	i	i	.	i	i	-6.8	.	.	.	.	.	.	.	.
O=C(O)c1ccc(NC2=C(Cl)C(=O)c3ccccc3C2=O)cc1	-11.7*	i	-6.5*	-12.4*	15*	-44.7	0.0105	0.00935*	0.0352	0.00358	0.0171*	0.0113	137.0*	0.0923*	KCNQ1 inh valid=167.0*;CHO KCNQ1 ctr=0.261*;KCNQ2 spec=117.7%*;KCNQ1-KCNE1 inh=+
O=C(c1ccc(-c2ccccc2)cc1)C1CCCN(Cc2ccncc2)C1 (stereo not drawn)	-10.4*	i	-4.08*	i	i	-23.7	0.00691	0.00495	0.0253*	0.00795	?	0.0113	128.7*	i
CN1/C(=C\C=O)C(C)(C)c2ccccc21	i	i	0.206	i	i	-3.4	.	.	.	.	.	.	.	.
O=S(=O)(Cc1nnnn1-c1ccccc1)c1ccc(Cl)cc1	i	i	.	i	i	-6.2	.	.	.	.	.	.	.	.
COc1cc2c(cc1OC)C(c1cccs1)CC(=O)N2 (stereo not drawn)	i	i	.	i	i	-10.7	0.00629	0.00473	0.0289	0.00807	0.0192	0.0113	.	.
CCOC(=O)c1ccccc1NC(=O)c1cccc([N+](=O)[O-])c1	i	i	-0.99	i	i	-3.5	.	.	.	.	.	.	.	.
CCOC(=O)C1CCCN(C(=O)c2cc3nc(-c4cccc(OC)c4)cc(C(F)(F)F)n3n2)C1 (stereo not drawn)	i	i	.	i	i	-9.5	0.00696	0.00438	0.0294	0.00734	0.0199	0.0103	.	.
NS(=O)(=O)c1ccc(NC(=O)COC(=O)Cc2c[nH]c3ccccc23)cc1	i	.	.	.	.	.	.	.	.	.	.	.	.	.
CC(C)c1ccc(NC(=O)CCS(=O)(=O)c2cccc3nonc23)cc1	i	i	.	i	i	-3.4	.	.	.	.	.	.	.	.
Cc1ccc(NC(=O)C2CCN(S(=O)(=O)c3cc([N+](=O)[O-])ccc3Cl)CC2)nc1	i	.	.	.	.	.	.	.	.	.	.	.	.	.
CCCn1nc([N+](=O)[O-])c(C(C#N)c2nc3ccccc3s2)c(Cl)c1=O (stereo not drawn)	-8.76*	i	-6.05*	i	14*	-22.7	0.00666	0.0059*	?	0.00582*	0.0113*	0.00812*	132.7*	0.108*
Cc1ccc(S(=O)(=O)C(C#N)c2nc3ccccc3nc2N2CCN(C)CC2)cc1 (stereo not drawn)	i	i	0.485	i	i	-7.2	.	.	.	.	.	.	.	.
O=C(NC(=S)NCCC1=CCCCC1)c1ccccc1Br	i	i	45.7*	i	i	1.1	?	0.0412*	0.0481*	0.0387*	0.0427*	0.0249*	.	.	KCNK9 block conf=i;Kir2-1 spec=i;HEK293 Tl ctr=i
O=C(C1CC(c2ccccc2O)=NO1)N1CCc2ccccc2C1 (stereo not drawn)	-9*	i	-3.22*	i	i	-2.8	0.00677	0.00533	?	0.008	0.0177	0.0107	99.3*	i
COc1cc(Cl)c(C)cc1NC(=O)CN(C)Cc1cccc(OC)c1OC	-12.9*	i	-3.57*	i	i	-8.3	0.0078	0.00416	0.0278	0.00614*	0.0175	?	98.7*	i
O=C1c2ccccc2C(Nc2ccc(S(=O)(=O)N3CCCCC3)cc2)N1Cc1ccco1 (stereo not drawn)	-11.7*	i	-5.14*	-7.19*	i	-15.1	0.00679	0.00428	?	0.0062*	0.0143*	0.00984	99.7*	i
CC1=Nc2ccccc2/C1=C/c1sc(=N)n(-c2nccs2)c1O	-10.1*	i	-3.57*	i	10*	-23.6	0.00622	0.000516*	0.0198*	0.00489*	0.00973*	0.00711*	174.7*	0.0887*
